In series [1] the target is T1, 5-hydroxytryptamine receptor 6 (Homo sapiens, UniProt P50406). Briefly: Antagonist activity at human 5-HT6 receptor expressed in human HeLa cells assessed as inhibition of 5-HT-induced cAMP accumulation at 10 uM pretreated for 10 mins before 5-HT addition measured after 30 mins. Format: functional, cell-based. An outline of the steps:
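HeLa cells stably expressing human 5-HT6 receptor, grown at 37 °C in 5% CO2/95% air, suspended in PBS with 2 mM IBMX. Compound pretreatment 10 min, then 100 nM 5-HT stimulation for 30 min. cAMP measured by HTRF (d2-labeled cAMP plus cryptate anti-cAMP antibody, 1 h at room temperature), excitation 314 nm, emission 668 and 620 nm. Single-point inhibition read at […].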

A further series addresses T2, CYP1A2 (Homo sapiens, UniProt P05177).
T2 sequence (P05177 whole entry): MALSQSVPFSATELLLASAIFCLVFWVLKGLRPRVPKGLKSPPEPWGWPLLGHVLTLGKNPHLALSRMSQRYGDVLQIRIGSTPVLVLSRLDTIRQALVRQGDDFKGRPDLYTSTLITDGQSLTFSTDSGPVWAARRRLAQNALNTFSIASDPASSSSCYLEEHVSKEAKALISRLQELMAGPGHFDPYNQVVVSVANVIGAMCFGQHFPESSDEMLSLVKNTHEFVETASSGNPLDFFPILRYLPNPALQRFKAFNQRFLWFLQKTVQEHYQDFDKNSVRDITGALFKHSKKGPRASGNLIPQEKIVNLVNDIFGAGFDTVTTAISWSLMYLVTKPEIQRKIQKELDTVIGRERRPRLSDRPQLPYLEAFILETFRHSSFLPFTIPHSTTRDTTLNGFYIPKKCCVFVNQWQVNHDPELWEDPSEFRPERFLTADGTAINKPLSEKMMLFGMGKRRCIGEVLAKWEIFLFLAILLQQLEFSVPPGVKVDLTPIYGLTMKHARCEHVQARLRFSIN
Briefly: Inhibition of human CYP1A2 assessed as residual activity using alpha-naphthoflavon as […] at 10 uM relative to control. Type of series: ADME. The note with it: read-out: Activity.

The nature of series [2]: Metabolic stability in human liver microsomes assessed as compound remaining after 30 mins. Type of series: ADME, Microsome. The settings on record: read-out: Stability. An outline of the steps: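 Compounds incubated with human hepatic microsomes; percent of parent concentration remaining at 30 min.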
The next series has as its target CYP3A4 (Homo sapiens, UniProt P08684). Briefly: Inhibition of human CYP3A4 assessed as residual activity using ketoconazole as […] at 10 uM relative to control. Type of series: ADME. The note with it: probe ketoconazole, read-out: Activity.
The target in a further series is CYP2D6 (Homo sapiens, UniProt P10635). Briefly: Inhibition of human CYP2D6 assessed as residual activity using quinidine as […] at 10 uM relative to control. Format: ADME. The settings on record: probe quinidine, read-out: Activity.
Series [3] has as its system Rattus norvegicus. Briefly: Antiallodynic activity in rat spinal nerve ligation neuropathic pain mechanical allodynia model at 100 mg/kg, po after 1 to 3 hrs. Type of series: functional, organism-based. Details: dose 100 mg/kg. An outline of the steps:
(§1)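 Cold and mechanical allodynia assessed at hours after a single oral 100 mg/kg dose, n = 4 per group; gabapentin 100 mg/kg po as reference.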

The next series deals with CYP2C9 (Homo sapiens, UniProt P11712). Briefly: Inhibition of human CYP2C9 assessed as residual activity using sulfaphenazol as […] at 10 uM relative to control. Format: ADME. The settings on record: read-out: Activity.
Series [4] deals with Rattus norvegicus. Briefly: Antiallodynic activity in rat spinal nerve ligation neuropathic pain mechanical allodynia model at 100 mg/kg, po after 5 hrs. Format: functional, organism-based. Details: dose 100 mg/kg. An outline of the steps:
as §1

Series [5] deals with T1, 5-hydroxytryptamine receptor 6. Briefly: Antagonist activity at human 5-HT6 receptor expressed in human HeLa cells assessed as inhibition of 5-HT-induced cAMP accumulation pretreated for 10 mins before 5-HT addition measured after 30 mins. Type of series: functional, cell-based.
A further series deals with CYP2C19 (Homo sapiens, UniProt P33261). Briefly: Inhibition of human CYP2C19 assessed as residual activity using miconazole as […] at 10 uM relative to control. Format: ADME. The settings on record: probe miconazole, read-out: Activity.
For series [6], the species on record is Rattus norvegicus. Briefly: Ratio of gabapentin antiallodynic activity to compound antiallodynic activity in rat spinal nerve ligation neuropathic pain cold allodynia model. Format: functional.
Series [7] has as its system Rattus norvegicus. Briefly: Antiallodynic activity in rat spinal nerve ligation neuropathic pain cold allodynia model at 100 mg/kg, po after 1 to 5 hrs. Format: functional, organism-based. Also noted: dose 100 mg/kg. A digest of the protocol: as §1

The source made the active and inactive calls. The calls are words filed in the database; no cut-off is given here.

CYP2C19, sequence (P33261 whole entry): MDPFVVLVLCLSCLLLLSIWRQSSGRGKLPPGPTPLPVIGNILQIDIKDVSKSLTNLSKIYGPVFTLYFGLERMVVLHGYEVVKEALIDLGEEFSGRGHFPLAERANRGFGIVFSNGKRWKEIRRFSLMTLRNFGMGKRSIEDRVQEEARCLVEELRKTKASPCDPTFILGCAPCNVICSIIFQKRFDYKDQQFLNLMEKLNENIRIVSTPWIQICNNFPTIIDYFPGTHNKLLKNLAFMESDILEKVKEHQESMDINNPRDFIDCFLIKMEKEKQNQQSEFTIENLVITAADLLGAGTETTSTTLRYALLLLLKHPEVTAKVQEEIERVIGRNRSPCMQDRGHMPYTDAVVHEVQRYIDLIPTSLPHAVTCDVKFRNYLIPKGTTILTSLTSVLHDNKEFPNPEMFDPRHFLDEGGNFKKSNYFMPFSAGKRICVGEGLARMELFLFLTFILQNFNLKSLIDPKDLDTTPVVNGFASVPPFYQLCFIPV
T1 sequence (P50406 whole entry): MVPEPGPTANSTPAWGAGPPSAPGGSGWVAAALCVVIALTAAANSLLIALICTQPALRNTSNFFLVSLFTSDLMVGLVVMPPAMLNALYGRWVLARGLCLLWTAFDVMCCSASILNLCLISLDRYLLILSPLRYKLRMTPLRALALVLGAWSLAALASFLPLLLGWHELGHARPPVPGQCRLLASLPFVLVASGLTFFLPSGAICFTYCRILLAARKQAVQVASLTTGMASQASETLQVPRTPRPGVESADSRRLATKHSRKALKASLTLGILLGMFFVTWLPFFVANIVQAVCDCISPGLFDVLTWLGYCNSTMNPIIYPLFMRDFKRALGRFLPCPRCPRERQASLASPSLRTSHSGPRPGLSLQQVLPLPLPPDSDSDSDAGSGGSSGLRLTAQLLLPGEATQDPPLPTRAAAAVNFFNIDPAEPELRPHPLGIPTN
CYP2D6, sequence (P10635 whole entry): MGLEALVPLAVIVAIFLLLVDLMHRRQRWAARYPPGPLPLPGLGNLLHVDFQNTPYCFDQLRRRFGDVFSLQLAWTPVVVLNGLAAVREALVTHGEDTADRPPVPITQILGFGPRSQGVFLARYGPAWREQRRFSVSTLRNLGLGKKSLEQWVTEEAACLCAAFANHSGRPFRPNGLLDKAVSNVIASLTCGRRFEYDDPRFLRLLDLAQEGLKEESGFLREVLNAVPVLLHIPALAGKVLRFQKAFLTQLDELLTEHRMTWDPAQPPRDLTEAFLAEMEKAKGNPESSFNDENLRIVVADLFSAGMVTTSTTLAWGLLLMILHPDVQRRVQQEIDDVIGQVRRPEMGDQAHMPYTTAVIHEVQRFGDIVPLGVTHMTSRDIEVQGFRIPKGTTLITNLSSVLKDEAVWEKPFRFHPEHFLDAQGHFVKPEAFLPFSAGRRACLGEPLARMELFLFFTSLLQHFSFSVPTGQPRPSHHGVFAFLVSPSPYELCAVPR
CYP2C9, sequence (P11712 whole entry): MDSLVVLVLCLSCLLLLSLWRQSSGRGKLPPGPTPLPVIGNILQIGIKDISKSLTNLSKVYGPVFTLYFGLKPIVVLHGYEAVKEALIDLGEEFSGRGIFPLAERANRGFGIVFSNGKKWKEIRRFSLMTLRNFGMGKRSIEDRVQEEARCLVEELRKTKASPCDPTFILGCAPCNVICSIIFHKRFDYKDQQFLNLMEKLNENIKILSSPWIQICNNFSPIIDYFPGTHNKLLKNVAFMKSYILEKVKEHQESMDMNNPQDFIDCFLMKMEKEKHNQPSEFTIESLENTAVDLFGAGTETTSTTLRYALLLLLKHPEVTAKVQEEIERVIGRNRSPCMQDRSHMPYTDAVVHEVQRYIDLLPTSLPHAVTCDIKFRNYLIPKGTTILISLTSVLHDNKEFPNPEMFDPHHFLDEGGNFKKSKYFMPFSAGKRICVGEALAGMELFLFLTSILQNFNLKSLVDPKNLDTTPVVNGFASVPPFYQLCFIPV
CYP3A4, sequence (P08684 whole entry): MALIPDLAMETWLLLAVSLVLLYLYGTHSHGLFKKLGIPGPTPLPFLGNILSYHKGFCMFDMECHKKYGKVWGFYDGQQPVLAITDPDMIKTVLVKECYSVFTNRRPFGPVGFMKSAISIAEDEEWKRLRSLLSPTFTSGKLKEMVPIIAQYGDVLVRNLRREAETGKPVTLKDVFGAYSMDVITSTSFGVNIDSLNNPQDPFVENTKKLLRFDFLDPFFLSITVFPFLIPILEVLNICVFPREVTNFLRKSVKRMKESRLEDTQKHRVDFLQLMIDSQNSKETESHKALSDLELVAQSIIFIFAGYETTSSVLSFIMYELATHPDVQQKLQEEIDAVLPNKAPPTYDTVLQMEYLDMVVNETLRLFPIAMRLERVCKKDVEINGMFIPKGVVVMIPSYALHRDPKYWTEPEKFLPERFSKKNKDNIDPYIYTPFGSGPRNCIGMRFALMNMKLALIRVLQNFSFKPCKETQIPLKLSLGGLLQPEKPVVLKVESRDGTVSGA

For the compound `COc1ccc(N2CCc3c(NS(=O)(=O)c4ccc(F)cc4)n[nH]c3C2=O)cc1`, the inhibition in series [1] is 30.6%.

As to `O=C1c2[nH]nc(NS(=O)(=O)c3ccc4ccccc4c3)c2CCN1CC1CCNCC1`, the inhibition in series [1] came to 40.9%.

Consider `O=C1c2[nH]nc(NS(=O)(=O)c3cccc4ccccc34)c2CCN1CC1CCNCC1`, for which the activity at 10 µM on CYP1A2 was 79.1%; on CYP3A4 it was 17.8%; at CYP2D6, 97.2%; on CYP2C9 it was 98.4%; at CYP2C19, 104%. Besides, the remaining at 0.5 h in series [2] was 90.8%. For the same compound, the Activity entry in the series with Rattus norvegicus [3] and in the series with Rattus norvegicus [7] was “Active” throughout. For the same compound, the Activity entry in the series on Rattus norvegicus [4] is “inactive”. For the same compound, in [5], the IC50 was 310 nM. Moreover, the Ratio in the series filed under Rattus norvegicus [6] amounted to 5. In addition, the inhibition in [1] is 94.1%.

Regarding `COc1cccc(S(=O)(=O)Nc2n[nH]c3c2CCN(c2ccc(C)cc2)C3=O)c1`, in series [5], the IC50 was found to be 6770 nM. Further, in series [1], the inhibition was found to be 63.2%.

Consider `Cc1ccc(N2CCc3c(NS(=O)(=O)c4ccccc4F)n[nH]c3C2=O)cc1`, for which the inhibition in series [1] is 29.6%.

Turning to `Cc1ccc(N2CCc3c(NS(=O)(=O)c4cc(C)ccc4F)n[nH]c3C2=O)cc1`, in series [1], the inhibition came to 25.9%.

Regarding `Cc1ccc(F)c(S(=O)(=O)Nc2n[nH]c3c2CCN(CC2CCNCC2)C3=O)c1`, in [1], the inhibition was 30.6%.

For `COc1ccc(N2CCc3c(NS(=O)(=O)c4cccc(F)c4)n[nH]c3C2=O)cc1`, the activity at 10 µM was determined as 63.5% on CYP1A2; 19.5% on CYP3A4; 87.8% at CYP2D6; 78.6% at CYP2C9; 81.8% on CYP2C19. For the same compound, the remaining at 0.5 h in [2] came to 96.3%. Also, the IC50 in series [5] turned out to be 580 nM. For the same compound, in series [1], the inhibition was 95.2%.

As to `COc1ccc(S(=O)(=O)Nc2n[nH]c3c2CCN(CC2CCNCC2)C3=O)cc1`, the inhibition in [1] came out at 15.1%.

On to `O=C1c2[nH]nc(NS(=O)(=O)c3cccc(Cl)c3)c2CCN1CC1CCNCC1`, for which, in series [1], the inhibition turned out to be 31%.

Take `Cc1ccc(N2CCc3c(NS(=O)(=O)c4ccc(F)cc4)n[nH]c3C2=O)cc1`: the IC50 in series [5] was determined as 5220 nM. Also, the inhibition in series [1] amounted to 67.9%.

Take `COc1ccc(OC)c(S(=O)(=O)Nc2n[nH]c3c2CCN(c2ccc(C)cc2)C3=O)c1`: the inhibition in series [1] was 3.8%.

Take `COc1ccc(S(=O)(=O)Nc2n[nH]c3c2CCN(C2CCNCC2)C3=O)cc1`: in series [1], the inhibition is 26.1%.

In the case of `Cc1ccc(N2CCc3c(NS(=O)(=O)c4ccccc4)n[nH]c3C2=O)cc1`, the inhibition in series [1] came to 23.5%.

`Cc1ccc(N2CCc3c(NS(=O)(=O)c4cccc(Cl)c4C)n[nH]c3C2=O)cc1`: the IC50 in series [5] is 1660 nM. The inhibition in series [1] was 92.2%.

With `Cc1ccc(N2CCc3c(NS(=O)(=O)c4cccc(Cl)c4)n[nH]c3C2=O)cc1`, the inhibition in series [1] was found to be 5.4%.

For `O=C1c2[nH]nc(NS(=O)(=O)c3cccc4ccccc34)c2CCN1C1CCNCC1`, the activity at 10 µM on CYP1A2 turned out to be 67.7%; at CYP3A4, 16.7%; at CYP2D6, 95.1%; at CYP2C9, 94.5%; at CYP2C19, 99.8%. In [2], the remaining at 0.5 h came out at 101%. In addition, in [5], the IC50 was determined as 770 nM. For the same compound, the inhibition in series [1] turned out to be 89.5%.

Turning to `Cc1c(Cl)cccc1S(=O)(=O)Nc1n[nH]c2c1CCN(CC1CCNCC1)C2=O`, the inhibition in series [1] came out at 51.7%.

For the compound `COc1ccc(NS(=O)(=O)c2ccc(I)cc2)cc1N1CCN(C)CC1`, in series [1], the inhibition was 97.7%.

In the case of `Cc1ccc(N2CCc3c(NS(=O)(=O)c4cccc(F)c4)n[nH]c3C2=O)cc1`, in series [1], the inhibition amounted to 18.1%.

Turning to `COc1ccc(N2CCc3c(NS(=O)(=O)c4ccccc4)n[nH]c3C2=O)cc1`, in series [1], the inhibition amounted to 30.6%.

For `COc1ccc(N2CCc3c(NS(=O)(=O)c4cccc(OC)c4)n[nH]c3C2=O)cc1`, the IC50 in series [5] turned out to be 7080 nM. Further, in series [1], the inhibition came out at 63.3%.

For the compound `Cc1ccc(N2CCc3c(NS(=O)(=O)c4cccc(C(F)(F)F)c4)n[nH]c3C2=O)cc1`, the IC50 in series [5] was found to be 3280 nM. Besides, the inhibition in series [1] was determined as 69%.

On to `CC(C)(C)c1ccc(S(=O)(=O)Nc2n[nH]c3c2CCN(CC2CCNCC2)C3=O)cc1`, for which, in [1], the inhibition is 11.5%.

For the origin of these results see ChEMBL document CHEMBL2406983, “Synthesis and the 5-HT6 receptor antagonistic effect of 3-arylsulfonylamino-5,6-dihydro-6-substituted pyrazolo[3,4]pyridinones for neuropathic pain treatment” (Bioorg Med Chem Lett, 2013).
